One compound from PubChem BioAssay AID504407 (Broad Institute, 2011) can be followed below.

This assay in a line: cytochrome c release from parental CHL-1 mitochondria, counter-screen for A1 inhibitor project, biochemical, CHL-1 wild type, cytochrome c ELISA, dry powder (AID 504407). The conditions noted are these: CHL-1 isolated mitochondria, at 50 µM, hits give high values. An outline of the steps:
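Test system: isolated mitochondria from wild-type CHL-1 cells; technique: cytochrome c ELISA absorbance, 450 nm with 540 nm correction; read-out: cytochrome c in supernatant after 8000 g pelleting; schedule: compound exposure of mitochondria, 30 min at 30 °C; control set: DMSO-treated negative controls, tBid-treated positive controls; medium: AT buffer, 80 mM KCl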
On the technique in general: A counterscreen serves to expose hits that act by an unwanted route or on another target.

Values without a mark were called inactive.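 Rule for the calls: active = cytochrome c release activity at 50 µM, scaled between control wells and rounded, of 10% or more; inactive = the rest.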

For the compound `Cn1c(=O)c([N+](=O)[O-])c(Cl)c2ccccc21`, the cytochrome c release activity is 0.1%.
